Test results: ChEMBL document CHEMBL5032492, “Aminoalkoxycarbonyloxymethyl Ether Prodrugs with a pH-Triggered Release Mechanism: A Case Study Improving the Solubility, Bioavailability, and Efficacy of Antimalarial 4(1H)-Quinolones with Single Dose Cures” (J Med Chem, 2021)
≈ marks a conversion by molar mass, not a printed value. Calls of active or inactive are those of the source. The rule behind the calls is not given here.

Assays:
Plasmodium berghei [1] = test: (§1) In vivo antimalarial activity against blood stage Plasmodium berghei transfected with GFP infected in BALB/c mouse assessed as supression of parasitemia at 10 mg/kg, po administered once daily starting from day 3 to 5 post infection and measured at day 6 by Giemsa staining based flow cytometric analysis relative to control; type: functional
Procedure, shortened: (§2)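 Female BALB/c mice, 4–6 weeks old, five per group, were infected intraperitoneally with 2 × 10^6 P. berghei-GFP-infected red cells. Oral doses of 10 or 50 mg/kg in 0.5% aqueous HEC were given once daily on days 3–5 PI; prodrugs were suspended about 1 min before dosing. Parasitemia was measured by flow cytometry and Giemsa smears. Day-6 percent suppression was calculated versus untreated controls, with Welch-corrected t test.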

[2] = Solubility of the compound in 0.5% hydroxyethylcellulose
[3] = Toxicity in BALB/c mouse infected with blood stage Plasmodium berghei assessed as weight loss at up to at 50 mg/kg, po administered once daily starting from day 3 to 5 post infection and measured on day 6; type: organism-based; details: in vivo
Procedure, shortened: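 P. berghei-infected BALB/c mice were dosed orally once daily on days 3–5 PI in 0.5% aqueous HEC, at doses up to 50 mg/kg. Body weight of treated animals was monitored for loss.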

Plasmodium berghei [4] = test: as §1, with “50” for “10”; type: functional; procedure, shortened: as §2
[5] = Aqueous solubility of compound at pH 2.4; details: buffer
[6] = Clearance in BALB/c mouse at 50 mg/kg, po; type: ADME, organism-based; details: in vivo
Procedure, shortened: (§3)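 Single oral dose in mice, formulated in 0.5% aqueous HEC; doses of 3, 10 or 50 mg/kg. The parent 4(1H)-quinolone was quantified in plasma over time after dosing, with a lower limit of quantification of 1 nM. PK parameters were derived from the plasma concentration profiles.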

[7] = AUC (0 to 24 hrs) in BALB/c mouse at 50 mg/kg, po; type: ADME, organism-based; set-up: time < 24 hr, route oral, dose 50 mg/kg; details: in vivo; procedure, shortened: as §3
Plasmodium berghei [8] = test: In vivo antimalarial activity against Plasmodium berghei at 20 mg/kg, po administered as single dose in presence of ferroquine; type: functional, organism-based
Plasmodium falciparum [9] = test: (§4) Antimalarial activity against chloroquine, pyrimethamine, mefloquine and atovaquone- resistant Plasmodium falciparum TM90-C2B infected in human erythrocytes assessed as reduction in parasite growth incubated for 48 hrs followed by addition of [3H]-hypoxanthine and measured after 24 hrs by Topcount liquid scintillation counting method; type: functional, organism-based; details: Erythrocyte
Plasmodium falciparum [10] = test: as §4, with “chloroquine” for “chloroquine, pyrimethamine, mefloquine”, “pyrimethamine” for “atovaquone-”, “W2” for “TM90-C2B”; type: functional, organism-based; details: W2, Erythrocyte
[11] = Aqueous solubility of compound at pH 7.4; type: physicochemical; details: buffer
[12] = Clearance in BALB/c mouse at 10 mg/kg, po; type: ADME, organism-based; details: in vivo; procedure, shortened: as §3
[13] = Volume of distribution in BALB/c mouse at 10 mg/kg, po; type: ADME, organism-based; details: in vivo; procedure, shortened: as §3
[14] = Apparent half life in BALB/c mouse at 10 mg/kg, po; type: ADME, organism-based; details: in vivo, read-out: t1/2(app) (converted); procedure, shortened: as §3
[15] = Cmax in BALB/c mouse at 3 mg/kg, po; type: ADME, organism-based; set-up: route oral, dose 3 mg/kg; details: in vivo; procedure, shortened: as §3
[16] = Clearance in BALB/c mouse at 3 mg/kg, po; type: ADME, organism-based; details: in vivo; procedure, shortened: as §3
Plasmodium berghei [17] = test: as §1, with “administered as single dose on” for “administered once daily starting from day”, “3 days” for “3 to 5”, “measured on” for “measured at”; type: functional
Procedure, shortened: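 Female BALB/c mice, 4–6 weeks old, five per dose group, were infected intraperitoneally with 2 × 10^6 P. berghei-GFP-infected red cells. Each received one oral dose on day 3 PI in 0.5% aqueous HEC; doses ranged 0.01–10 mg/kg. Parasitemia was measured from tail blood by flow cytometry and Giemsa smears. Percent suppression on day 6 PI was calculated versus untreated infected controls, with Welch-corrected unpaired t test.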

[18] = Tmax in BALB/c mouse at 3 mg/kg, po; type: ADME, organism-based; details: in vivo; procedure, shortened: as §3
[19] = Cmax in BALB/c mouse at 10 mg/kg, po; type: ADME, organism-based; set-up: route oral, dose 10 mg/kg; details: in vivo; procedure, shortened: as §3
[20] = AUC (0 to 24 hrs) in BALB/c mouse at 3 mg/kg, po; type: ADME, organism-based; set-up: time < 24 hr, route oral, dose 3 mg/kg; details: in vivo; procedure, shortened: as §3
[21] = Volume of distribution in BALB/c mouse at 3 mg/kg, po; type: ADME, organism-based; details: in vivo; procedure, shortened: as §3
[22] = Apparent half life in BALB/c mouse at 3 mg/kg, po; type: ADME, organism-based; details: in vivo, read-out: t1/2(app) (converted); procedure, shortened: as §3
[23] = AUC (0 to 24 hrs) in BALB/c mouse at 10 mg/kg, po; type: ADME, organism-based; set-up: time < 24 hr, route oral, dose 10 mg/kg; details: in vivo; procedure, shortened: as §3
[24] = Tmax in BALB/c mouse at 10 mg/kg, po; type: ADME, organism-based; details: in vivo; procedure, shortened: as §3

solubility [5] [µM]	SMILES	Activity (Plasmodium berghei [1]) [%]	Activity [3]	Activity (Plasmodium berghei [4]) [%]	EC50 (Plasmodium falciparum [9]) [µM]	EC50 (Plasmodium falciparum [10]) [µM]	further results
600	CNCCCOC(=O)OCOc1c(-c2ccc(C(F)(F)F)cc2)c(C)nc2cc(OC)c(Cl)cc12.Cl	82	Non-Toxic	96	–	–	solubility [2]: > 5500 µM; clearance [6]: 0.468 L/h/kg; AUC [7]: 11664 µmol·min/L
–	c1cc([C@H]2CC[C@]3(CC2)OOC2(O3)C3CC4CC(C3)CC2C4)ccc1OCCN1CCOCC1 (stereo partly specified)	–	–	–	–	–	Activity (Plasmodium berghei [8]): Active
100 (≈ 23.6 µg/mL)	NC(=O)N1c2ccccc2C=Cc2ccccc21 [CARBAMAZEPINE]	–	–	–	–	–	solubility [11]: 95 µM (≈ 22.4 µg/mL)
–	CN1CCCOC1=O	–	–	–	–	> 8.32	–
< 1	COc1cc2[nH]c(C)c(-c3ccc(C(F)(F)F)cc3)c(=O)c2cc1Cl	11	Non-Toxic	10	–	–	clearance [6]: 36.6 L/h/kg; AUC [7]: 222 µmol·min/L
–	CCN(CC)C(=O)Oc1c(-c2ccccc2C)c(C)nc2cc(OC)c(Cl)cc12	–	–	–	> 3.55	> 2.29	solubility [11]: < 1 µM
–	COc1cc2[nH]c(C)c(-c3ccc(Oc4ccc(OC(F)(F)F)cc4)cc3F)c(=O)c2cc1Cl	–	–	–	–	–	clearance [12]: 2.09 L/h/kg; Vd [13]: 44 L/kg; half-life [14]: 14.5 h; Cmax [15]: 0.31 µM; clearance [16]: 1.6 L/h/kg; Activity (Plasmodium berghei [17]; time 3 day): <1%; Activity (Plasmodium berghei [17]; time 3.0 day): inactive; Tmax [18]: 4 h; Cmax [19]: 0.46 µM; AUC [20]: 228 µmol·min/L; Vd [21]: 19.6 L/kg; half-life [22]: 8.5 h; AUC [23]: 580 µmol·min/L; Tmax [24]: 8 h

SMILES	solubility [5] [µM]	Activity (Plasmodium berghei [1]) [%]	Activity [3]	Activity (Plasmodium berghei [4]) [%]	EC50 (Plasmodium falciparum [9]) [µM]	EC50 (Plasmodium falciparum [10]) [µM]	further results
COc1cc2[nH]c(C)c(-c3ccccc3C)c(=O)c2cc1Cl	6.9 (≈ 2.17 µg/mL)	29	Non-Toxic	28	0.038	0.0219	–
CNCCOC(=O)OCOc1c(-c2ccccc2C)c(C)nc2cc(OC)c(Cl)cc12.Cl	> 100	71	–	46	0.107	0.219	solubility [2]: > 21000 µM
